Measured values taken from PMC8811919 (ACS Omega, 2022).
Like-named read-outs stand apart in the source and are kept apart here.

What was measured:
[1] = tested on: MCF-7 (human breast adenocarcinoma); assay: Cell viability in treated cell lines; format: cell-based; settings: MCF7, 72 h
Summary of the method: (§1)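 Cells were kept in RPMI 1640 with 10% FCS and penicillin/streptomycin at 37 °C, 5% CO2. They were seeded at 6000 cells/well, held 24 h, then given test compound at 0, 15.62, 31.25, 62.5, 125, 250, 500 and 1000 […] for 72 h. MTT (5 mg/mL) was added for 4 h, formazan dissolved in DMSO, and A570 read. Treatment was done in triplicate. EC50 came from sigmoidal variable-slope nonlinear regression of % growth inhibition.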

urease [2] = molecular target: T1, urease (Canavalia ensiformis, UniProt P07374); assay: Urease inhibitory assay; format: biochemical
T1 sequence (P07374 whole entry, looked up): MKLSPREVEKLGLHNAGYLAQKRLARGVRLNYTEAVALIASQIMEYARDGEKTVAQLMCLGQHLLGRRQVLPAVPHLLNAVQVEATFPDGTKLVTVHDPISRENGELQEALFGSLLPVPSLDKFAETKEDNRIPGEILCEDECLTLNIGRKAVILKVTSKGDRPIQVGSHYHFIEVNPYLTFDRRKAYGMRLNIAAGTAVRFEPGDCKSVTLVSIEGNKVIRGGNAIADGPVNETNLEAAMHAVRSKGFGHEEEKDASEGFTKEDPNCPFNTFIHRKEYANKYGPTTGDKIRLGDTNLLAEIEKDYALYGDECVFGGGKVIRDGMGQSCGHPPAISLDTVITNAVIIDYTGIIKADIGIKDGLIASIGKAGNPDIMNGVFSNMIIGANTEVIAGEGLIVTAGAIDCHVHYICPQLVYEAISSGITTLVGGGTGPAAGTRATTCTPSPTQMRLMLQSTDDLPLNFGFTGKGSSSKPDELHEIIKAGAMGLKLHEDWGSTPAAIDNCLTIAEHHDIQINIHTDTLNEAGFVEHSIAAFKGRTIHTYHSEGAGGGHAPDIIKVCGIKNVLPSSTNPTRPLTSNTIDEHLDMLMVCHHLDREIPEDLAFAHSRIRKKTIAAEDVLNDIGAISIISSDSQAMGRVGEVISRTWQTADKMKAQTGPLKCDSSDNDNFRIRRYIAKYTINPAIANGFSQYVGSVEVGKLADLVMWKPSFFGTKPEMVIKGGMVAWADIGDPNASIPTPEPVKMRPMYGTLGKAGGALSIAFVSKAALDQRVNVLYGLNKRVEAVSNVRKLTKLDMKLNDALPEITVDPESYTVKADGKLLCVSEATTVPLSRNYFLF
Summary of the method: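 Urease in pH 8.2 buffer (0.01 M K2HPO4·3H2O, 1 mM EDTA, 0.01 M LiCl) with 100 mM urea, incubated 15 min at 30 °C with test compound added from a 1 mM solution. Ammonia detected by indophenol: alkali (0.5% NaOH, 0.1% active chloride NaOCl) plus phenol reagent (1% phenol, 0.005% nitroprusside). A630 read after 50 min as change per min; triplicate; acetohydroxamic acid standard; % inhibition.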

HeLa (cervical cancer) = assay: Cell viability in treated cell lines; format: cell-based; settings: Homo sapiens, 72 h, read-out: EC50 HeLa
Summary of the method: as §1

urease [3] = molecular target: T1, urease; assay: Kinetic study of urease inhibition; format: biochemical
MCF-7 cells [4] = assay: Late apoptosis study; format: cell-based, human; settings: treated at EC50 of 72 h, 36 h incubation
Summary of the method: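 MCF-7 cells were seeded at 2 × 10^4 on chamber slides and held 24 h at 37 °C, then exposed to test compound for 36 h; untreated cells served as control. Cells were fixed in 4% paraformaldehyde/PBS (pH 7.4) for 25 min at 4 °C and permeabilised with 0.2% Triton X-100 for 5 min. DNA ends were labelled with rTdT/nucleotide mix at 37 °C in the dark. Diluted SSC was added, and nuclei were counterstained with PI (1 μg/mL, 15 min, RT). FITC signal was imaged by high-content microscopy.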

MCF-7 cells [5] = assay: Early apoptosis study; format: cell-based, human; settings: treated at EC50 of 72 h for 6 and 9 h
Summary of the method: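 MCF-7 cells were seeded at 10,000 cells/well and held 24 h at 37 °C. The medium was replaced with test compound, alongside a positive control and an untreated control, for 6 and 9 h. Cells were stained with Annexin V-FITC (green) and PI (red) in binding buffer for 10 min at 37 °C. They were imaged by widefield high-content imaging to score early versus late apoptosis and necrosis.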

| SMILES | EC50 ([1]; read-out: EC50 MCF-7) | IC50 (urease [2]) | EC50 (HeLa (cervical cancer)) | other results |
| --- | --- | --- | --- | --- |
| Oc1ccccc1C1=NN(c2ccccc2)C(c2ccc(Br)cc2)C1 (stereo not shown) [Compound 2c, 1-Phenyl-3(2-hydroxy-phenyl)-5-(4-bromo-phenyl)-2-pyrazoline] | > 500 µM | 12.6 ± 0.43 µM | > 500 µM | – |
| COc1cc(C2CC(c3ccccc3O)=NN2c2ccccc2)cc(OC)c1OC (stereo not shown) [Compound 2d, 1-Phenyl-3(2-hydroxy-phenyl)-5-(3,4,5-trimethoxyphenyl)-2-pyrazoline] | > 500 µM | 13.3 ± 0.25 µM | > 500 µM | – |
| CCCCCOC(=O)Nc1nc(=O)n([C@@H]2O[C@H](C)[C@@H](O)[C@H]2O)cc1F [CP, capecitabine, reference compound] | – | – | – | EC50 ([1]; read-out: EC50 on MCF-7): 980 µM; DNA fragmentation (TUNEL, green stain of nuclei) (MCF-7 cells [4]): green-stained nuclei were observed |
| Oc1ccccc1C1=NN(c2ccccc2)C(c2ccccc2)C1 (stereo not shown) [Compound 2l, 1-Phenyl-3(2-hydroxy-phenyl)-5-phenyl-2-pyrazoline] | 120 ± 0.1 µM | – | 510 µM | urease IC50 ± SEM (urease [2]; pH 8.2, 30 °C, 100 mM urea): NA* ^a; mode of MCF-7 cell death (Annexin V-FITC/PI staining) (MCF-7 cells [5]): induce early apoptosis; DNA fragmentation (TUNEL, green stain of nuclei) (MCF-7 cells [4]): morphologically detectable (green) |

Second part, led by results:

| EC50 ([1]; read-out: EC50 MCF-7) | IC50 (urease [2]) | EC50 (HeLa (cervical cancer)) | SMILES | other results |
| --- | --- | --- | --- | --- |
| > 500 µM | 9.13 ± 0.25 µM | > 500 µM | COc1ccc(C2CC(c3ccccc3O)=NN2c2ccccc2)cc1OC (stereo not shown) [Compound 2g, 1-Phenyl-3(2-hydroxy-phenyl)-5-(3,4-dimethoxyphenyl)-2-pyrazoline] | Ki (urease [3]): 19.1 µM; mode of inhibition (urease [3]; urease): competitive inhibition; Vmax (urease [3]; urease, at a 20 μM inhibitor concentration): 5.76 µM/min |
| > 500 µM | 13.7 ± 0.47 µM | > 500 µM | CC(=O)Nc1ccc(C2CC(c3ccccc3O)=NN2c2ccccc2)cc1 (stereo not shown) [Compound 2j, 1-Phenyl-3(2-hydroxy-phenyl)-5-(4-acetamidophenyl)-2-pyrazoline] | – |
| > 500 µM | 11.3 ± 0.51 µM | > 500 µM | O=C(O)c1ccc(C2CC(c3ccccc3O)=NN2c2ccccc2)cc1 (stereo not shown) [Compound 2h, 1-Phenyl-3(2-hydroxy-phenyl)-5-(4-carboxyphenyl)-2-pyrazoline] | – |
| > 500 µM | 12.2 ± 0.38 µM | > 500 µM | Cc1ccc(C2CC(c3ccccc3O)=NN2c2ccccc2)c(C)c1 (stereo not shown) [Compound 2p, 1-Phenyl-3(2-hydroxy-phenyl)-5(2,4-dimethyl-phenyl)-2-pyrazoline] | – |
| > 500 µM | 15.4 ± 0.38 µM | > 500 µM | COc1ccc(C2CC(c3ccccc3O)=NN2c2ccccc2)cc1 (stereo not shown) [Compound 2e, 1-Phenyl-3(2-hydroxy-phenyl)-5-(4-methoxyphenyl)-2-pyrazoline] | – |
